The text below walks through data of ChEMBL document CHEMBL2412983, “Synthesis and evaluation of N⁸-acetylspermidine analogues as inhibitors of bacterial acetylpolyamine amidohydrolase” (Bioorg Med Chem, 2013).

For orientation: IC50 means the midpoint of a concentration-inhibition curve.

Target in the first experiment: not listed separately
Description: Inhibition of N8-acetylspermidine deacetylase in rat liver subcellular extract. Conditions: read-out: Ki(app).
For `NCCCNCCCCCC(=O)NO`, the Ki is 0.001 µM.

A further experiment concerns the target T1, Acetylpolyamine amidohydrolase (Mycoplana ramosa, UniProt Q48935).
T1 sequence (Q48935 whole entry): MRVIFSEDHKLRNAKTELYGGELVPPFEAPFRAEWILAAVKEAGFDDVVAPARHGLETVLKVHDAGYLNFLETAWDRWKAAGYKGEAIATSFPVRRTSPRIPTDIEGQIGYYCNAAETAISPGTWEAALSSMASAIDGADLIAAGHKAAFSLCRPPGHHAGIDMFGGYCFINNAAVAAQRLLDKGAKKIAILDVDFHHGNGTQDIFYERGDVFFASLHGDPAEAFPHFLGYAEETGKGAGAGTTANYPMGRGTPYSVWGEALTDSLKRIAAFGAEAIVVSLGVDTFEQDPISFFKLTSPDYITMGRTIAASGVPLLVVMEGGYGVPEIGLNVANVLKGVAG
In words: Inhibition of Mycoplana ramosa APAH expressed in Escherichia coli BL21 (DE3) using BML-KI104 as substrate after 30 mins by fluorimetric assay.
Details: not given
The essentials:
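Recombinant enzyme purified from E. coli, 250 nM, at 25 °C with 150 μM Fluor-de-Lys acetyl substrate and 0–100 mM inhibitor. Buffer was 25 mM Tris pH 8.2, 137 mM NaCl, 2.7 mM KCl, 1 mM MgCl2, with 100 μM TCEP only for the thiol compound. Stopped at 30 min with 100 μM M344 plus developer. Fluorescence (ex 355/em 460 nm) was read after 45 min. Each concentration was run in triplicate in separate experiments.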
`CC(=O)CCCCCNCCCN` registered an IC50 of 160 µM.
The same measure, in the same setting: as for `NCCCNCCCCCC(=O)NO`, the figure is 0.39 µM; as for `NCCCNCCCCCS`, 26 µM.
With `CS(=O)(=O)CCCCCNCCCN`, the IC50 came to 10000 µM.
Same read-out and setting: the value for `NCCCNCCCCCC(=O)O` was 1800 µM; that for `NCCCNCCCCCC(=O)C(F)(F)F` was 0.27 µM.
On to `CC(=O)SCCCCCNCCCN`, for which the 50% inhibitory concentration (IC50) worked out at 1900 µM.
Still for that read-out and setting: the value for `NCCCNCCCCCB(O)O` was 230 µM.
Same read-out and setting: the value for `COCC(=O)CCCCCNCCCN` was 380 µM.
`CC(=O)SCC(=O)CCCCCNCCCN`: half-maximal inhibition (IC50) required 39 µM.
